The record followed here is ChEMBL document CHEMBL4041524, “Synthesis and Characterization of a Novel γ-Aminobutyric Acid Type A (GABAA) Receptor Ligand That Combines Outstanding Metabolic Stability, Pharmacokinetics, and Anxiolytic Efficacy” (J Med Chem, 2016).

Structures are written as SMILES. Active and inactive are the calls of the source. The calls are words filed in the database; no cut-off is given here.

Data set [1] relates to Mus musculus. Nature of the data set: Toxicity in Swiss mouse assessed as change in motor coordination by measuring number of falls from the rotating rod at 30 mg/kg, ip administered 30 mins prior to testing measured for 2 mins by rotarod test relative to control. The class given is organism-based. To be noted: in vivo. An outline of the steps:
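The same mice used for marble burying were placed on a rotarod at 4 r.p.m. for 2 min. No fall was scored success, one fall partial, and two falls failure.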

Data set [2] has as its system Rattus norvegicus. Nature of the data set: Anxiolytic like activity in water-deprived Sprague-Dawley rat assessed as increase in water drinking time during punished period at 10 mg/kg, po administered 30 mins prior to testing by Vogel conflict test relative to control. The class given is functional. An outline of the steps: (§1)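 Water-deprived male Sprague-Dawley rats (n = 6–8) drank during unpunished and punished periods, with licking suppressed by mild shock in punished periods. Compounds were given 30 min before testing. Analysis was ANOVA with Dunnett's test.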

A short description of data set [3]: Drug uptake in Sprague-Dawley rat brain at 10 mg/kg, ip measured after 4 hrs. The class given is ADME, organism-based. To be noted: read-out: Drug uptake. In outline:
(§2)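 Rats were given 10 mg/kg i.p. (n = 3), and total plasma and brain concentrations were measured at 4 h. Unbound concentrations were calculated as Fu × total concentration, and Kp,uu = Cu,brain/Cu,plasma.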

For data set [4], the system named is Mus musculus. Nature of the data set: Anxiolytic-like activity in Swiss Webster mouse marble burying model of anxiety assessed as suppression of marble burying activity at 30 mg/kg, ip administered 30 mins prior to test relative to vehicle-control. The class given is functional, organism-based. An outline of the steps: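 Male NIH Swiss Webster mice (n = 10) received vehicle or compound at 10 or 30 mg/kg i.p. 30 min before marble burying testing. Sedation-like behaviour was noted by observation. Analysis was ANOVA with Dunnett's test vs vehicle.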

In data set [5] the target is T1, GABA-A receptor; alpha-1/beta-3/gamma-2 (Homo sapiens, UniProt P14867+P18507+P28472).
T1 sequence (P14867 whole entry): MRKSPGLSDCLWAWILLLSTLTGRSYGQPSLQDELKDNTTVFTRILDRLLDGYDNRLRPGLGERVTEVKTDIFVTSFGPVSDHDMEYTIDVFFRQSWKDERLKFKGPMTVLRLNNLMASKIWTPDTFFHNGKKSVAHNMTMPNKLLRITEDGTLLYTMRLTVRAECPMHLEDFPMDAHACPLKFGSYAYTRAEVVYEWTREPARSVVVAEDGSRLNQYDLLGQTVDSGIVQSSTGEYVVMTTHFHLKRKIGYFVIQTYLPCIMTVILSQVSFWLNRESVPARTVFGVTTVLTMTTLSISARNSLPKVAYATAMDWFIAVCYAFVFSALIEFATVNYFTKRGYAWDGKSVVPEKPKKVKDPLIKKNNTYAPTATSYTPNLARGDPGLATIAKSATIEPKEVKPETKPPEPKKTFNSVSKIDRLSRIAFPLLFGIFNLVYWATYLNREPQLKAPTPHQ
T1 sequence (P18507 whole entry): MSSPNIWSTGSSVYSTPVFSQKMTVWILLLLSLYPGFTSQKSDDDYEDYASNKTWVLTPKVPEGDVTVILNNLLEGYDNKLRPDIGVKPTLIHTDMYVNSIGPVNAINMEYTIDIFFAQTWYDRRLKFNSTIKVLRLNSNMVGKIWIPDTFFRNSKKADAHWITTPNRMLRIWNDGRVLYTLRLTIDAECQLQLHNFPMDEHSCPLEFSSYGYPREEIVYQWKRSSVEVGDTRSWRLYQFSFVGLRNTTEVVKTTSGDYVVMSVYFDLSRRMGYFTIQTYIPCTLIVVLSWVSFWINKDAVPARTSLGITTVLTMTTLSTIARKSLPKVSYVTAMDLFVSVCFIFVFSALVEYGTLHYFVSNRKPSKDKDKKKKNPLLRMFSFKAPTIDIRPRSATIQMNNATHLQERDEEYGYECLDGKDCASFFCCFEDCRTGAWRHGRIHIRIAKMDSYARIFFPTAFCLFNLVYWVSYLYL
T1 sequence (P28472 whole entry): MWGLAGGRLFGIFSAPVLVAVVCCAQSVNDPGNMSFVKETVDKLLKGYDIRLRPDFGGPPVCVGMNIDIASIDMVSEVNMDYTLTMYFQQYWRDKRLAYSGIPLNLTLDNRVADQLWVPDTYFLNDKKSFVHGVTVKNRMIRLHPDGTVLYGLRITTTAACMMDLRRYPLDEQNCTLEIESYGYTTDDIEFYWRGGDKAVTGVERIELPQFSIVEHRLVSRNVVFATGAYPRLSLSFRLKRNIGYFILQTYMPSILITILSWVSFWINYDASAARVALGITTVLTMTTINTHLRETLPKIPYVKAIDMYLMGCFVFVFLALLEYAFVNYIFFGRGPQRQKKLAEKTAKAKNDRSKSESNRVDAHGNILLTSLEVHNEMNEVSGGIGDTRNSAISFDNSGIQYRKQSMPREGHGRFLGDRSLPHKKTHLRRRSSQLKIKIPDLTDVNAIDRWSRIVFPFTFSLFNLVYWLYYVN
Nature of the data set: Binding affinity to human GABAA alpha1beta3gamma2 receptor expressed in HEK293 cells assessed as GABA-induced membrane potential change preincubated for 3 mins followed by addition of GABA measured after 3 mins by FLIPR assay. Format: cell-based. An outline of the steps: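 Stably transfected HEK293T cells expressing α1β3γ2 (n = 2) or α3β3γ2 (n = 1) GABAARs. Membrane potential was read as fluorescence changes on a FLIPR Tetra, and EC50 was derived.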

For data set [6], the system named is Brain. Nature of the data set: Fraction unbound in rat brain by equilibrium dialysis method. Format: ADME, tissue-based. An outline of the steps: (§3)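 Fraction unbound was determined in vitro by equilibrium dialysis with rat plasma protein and rat brain.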
On the technique in general: Equilibrium dialysis compares concentrations on both sides of a semipermeable membrane.

The subject of data set [7] is Rattus norvegicus. The data set is described as follows: Anxiolytic like activity in water-deprived Sprague-Dawley rat assessed as increase in water drinking time during punished period at 60 mg/kg, po administered 30 mins prior to testing by Vogel conflict test relative to control. Format: functional. In outline:
as §1

Data set [8] in a line: AUC in femoral artery/vein cannulated Sprague-Dawley rat at 10 mg/kg, ip administered […] as single dose by LC-MS/MS analysis. As to conditions: in vivo. The class given is ADME, organism-based. An outline of the steps: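 Male Sprague-Dawley rats (n = 3 per time point) were dosed 1 mg/kg i.v. or 10 mg/kg i.p. Plasma concentrations were measured at set time points. Clearance, Vdss and T½ came from the i.v. arm, and AUC, Cmax and Tmax from the i.p. arm.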

Data set [9] concerns the target GABA-A receptor; alpha-5/beta-3/gamma-2 (Homo sapiens) (UniProt P18507+P28472+P31644). The data set is described as follows: Modulation of recombinant GABA alpha5beta3gamma2 receptor (unknown origin) expressed in Xenopus laevis oocytes assessed as change in GABA-induced EC(3 to 6) current at 10 uM by two-electrode voltage clamp assay. The class given is cell-based. In outline: (§4)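 Xenopus laevis oocytes expressing α1, α2, α3 or α5 β3γ2 GABAARs were recorded by two-electrode voltage clamp. Modulation of the GABA EC3-6 current (taken as 100%) was tested at 100 nM, 1 μM and 10 μM in the same cells. Values are mean ± SEM, n = 3–4.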
(In general: Two-electrode voltage clamp holds a large cell at a set potential and records current.)

The target of data set [10] is GABA-A receptor; alpha-1/beta-3/gamma-2 (Homo sapiens) (UniProt P14867+P18507+P28472). Nature of the data set: Modulation of recombinant GABA alpha1beta3gamma2 receptor (unknown origin) expressed in Xenopus laevis oocytes assessed as change in GABA-induced EC(3 to 6) current at 1 uM by two-electrode voltage clamp assay. Format: cell-based. An outline of the steps:
as §4

Data set [11] is described as follows: Total plasma concentration in Sprague-Dawley rat at 10 mg/kg, ip measured after 4 hrs. The class given is ADME, organism-based. An outline of the steps: as §2
Data set [12] has as its system Plasma. Nature of the data set: Fraction unbound in rat plasma by equilibrium dialysis method. Format: ADME, cell-free. An outline of the steps: as §3

As to `C#Cc1ccc2c(c1)C(c1ccccn1)=NCc1c(-c3cnco3)ncn1-2`, the Activity result in data set [1] was “Non-Toxic”; in data set [2], 240%; in data set [7], 200%; in [9], 246%; in data set [10], 155%. The concentration at 4 h in data set [3] turned out to be 2050 nM; in data set [11] it was 2130 nM. In [4], the outcome was Active. For the same compound, the EC50 – broadly, the concentration giving half of the maximal effect – in data set [5] was more than 20 µM. Besides, the Fu in [6] was found to be 17.7%; in data set [12], 25.9%. For the same compound, the AUC (commonly concentration integrated over time) in data set [8] was 16.5 µM·h.
